Results from ChEMBL document CHEMBL1944580, “Synthesis of novel sulfonamide-1,2,4-triazoles, 1,3,4-thiadiazoles and 1,3,4-oxadiazoles, as potential antibacterial and antifungal agents. Biological evaluation and conformational analysis studies” (2012).
Converted amounts (≈) assume the structure as drawn.

Tested on: Staphylococcus aureus
Assay: Antibacterial activity against Staphylococcus aureus ATCC 6538 after 24 hrs by micro dilution method
Format: functional
Conditions: ATCC 6538, 24 h
Summary of the method: (§1)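 Microdilution MIC in 96-well plates. Bacterial suspensions adjusted in sterile saline to 1.0 × 10^5 CFU/ml, giving 1.0 × 10^4 cfu per well in LB broth. Compounds tested at up to 1 mg/ml. Plates incubated 24 h. MIC taken as the lowest concentration with no visible growth under a binocular microscope. OD at 655 nm was also read against a blank and the positive control. Streptomycin and ampicillin were the positive controls.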

For `COc1cc(Cc2n[nH]c(=S)n2C(C)C)c(S(=O)(=O)N(C)C)cc1OC`, which MIC is on record?
The MIC was 380 µM (≈ 152 µg/mL).

Tested on: Enterobacter cloacae
Assay: Antibacterial activity against Enterobacter cloacae human isolate after 24 hrs by micro dilution method
Format: functional
Conditions: not given
Summary of the method: as §1

How did the MIC turn out when `COc1cc(Cc2n[nH]c(=S)n2C(C)C)c(S(=O)(=O)N(C)C)cc1OC` was run?
Its MIC is 630 µM (≈ 252 µg/mL).

Tested on: Aspergillus niger
Assay: Antifungal activity against Aspergillus niger ATCC 6275 after 72 hrs by serial dilution method
Format: functional
Conditions: ATCC 6275, 72 h
Summary of the method: (§2)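 Modified microdilution MIC. Spores were washed from malt agar cultures with sterile 0.85% saline containing 0.1% Tween 80 and adjusted to about 1.0 × 10^5 per 100 µl well in malt broth. Compounds were dissolved in DMSO (1 mg/ml). Plates incubated 72 h at 28 °C. MIC is the lowest concentration with no visible growth under a binocular microscope. Bifonazole and ketoconazole were the references.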

With `COc1cc(Cc2n[nH]c(=S)n2C(C)C)c(S(=O)(=O)N(C)C)cc1OC` as the compound, how does the MIC read?
The MIC was 130 µM (≈ 52.1 µg/mL).

Tested on: Aspergillus versicolor
Assay: Antifungal activity against Aspergillus versicolor ATCC 11730 after 72 hrs by serial dilution method
Format: functional
Conditions: ATCC 11730, 72 h
Summary of the method: as §2

How did the MIC turn out when `COc1cc(Cc2n[nH]c(=S)n2C(C)C)c(S(=O)(=O)N(C)C)cc1OC` was run?
Its MIC is 130 µM (≈ 52.1 µg/mL).

Tested on: Escherichia coli
Assay: Antibacterial activity against Escherichia coli ATCC 35210 treated for 24 hrs followed by sub-cultivated for 72 hrs by micro dilution method
Format: functional
Conditions: not given
Summary of the method: (§3)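 2 µl from each well was serially subcultured into 100 µl fresh broth per well and incubated a further 72 h. MBC is the lowest concentration with no visible growth, taken as 99.5% killing of the original inoculum. Streptomycin and ampicillin were the positive controls.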

How did the MBC turn out when `COc1cc(Cc2n[nH]c(=S)n2C(C)C)c(S(=O)(=O)N(C)C)cc1OC` was run?
The MBC was 630 µM (≈ 252 µg/mL).

Tested on: Trichoderma viride
Assay: Antifungal activity against Trichoderma viride IAM 5061 treated for 72 hrs followed by sub-cultivated for 5 days by serial dilution method
Format: functional
Conditions: not given
Summary of the method: (§4)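 MFC obtained after the 72 h, 28 °C malt-broth microdilution (spore inoculum about 1.0 × 10^5 per well, compounds from 1 mg/ml DMSO). 2 µl was serially subcultured into 100 µl broth per well and incubated a further 5 days at 28 °C. MFC is the lowest concentration with no visible growth, taken as 99.5% killing of the original inoculum.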

For `COc1cc(Cc2n[nH]c(=S)n2C(C)C)c(S(=O)(=O)N(C)C)cc1OC`, which MFC is on record?
Its MFC is 30 µM (≈ 12 µg/mL).

Tested on: Micrococcus flavus
Assay: Antibacterial activity against Micrococcus flavus ATCC 10240 treated for 24 hrs followed by sub-cultivated for 72 hrs by micro dilution method
Format: functional
Conditions: not given
Summary of the method: as §3

With `COc1cc(Cc2n[nH]c(=S)n2C(C)C)c(S(=O)(=O)N(C)C)cc1OC` as the compound, how does the MBC read?
Its MBC is 630 µM (≈ 252 µg/mL).

Tested on: Salmonella typhimurium
Assay: Antibacterial activity against Salmonella Typhimurium ATCC 13311 after 24 hrs by micro dilution method
Format: functional, Salmonella enterica subsp. enterica serovar Typhimurium
Conditions: Salmonella enterica, ATCC 13311, 24 h
Summary of the method: as §1

`COc1cc(Cc2n[nH]c(=S)n2C(C)C)c(S(=O)(=O)N(C)C)cc1OC` was tested. Which MIC did it give?
The MIC was 630 µM (≈ 252 µg/mL).

Tested on: Aspergillus fumigatus
Assay: Antifungal activity against Aspergillus fumigatus human isolate treated for 72 hrs followed by sub-cultivated for 5 days by serial dilution method
Format: functional
Conditions: not given
Summary of the method: as §4

With `COc1cc(Cc2n[nH]c(=S)n2C(C)C)c(S(=O)(=O)N(C)C)cc1OC` as the compound, how does the MFC read?
The MFC was 250 µM (≈ 100 µg/mL).

Tested on: Aspergillus versicolor
Assay: Antifungal activity against Aspergillus versicolor ATCC 11730 treated for 72 hrs followed by sub-cultivated for 5 days by serial dilution method
Format: functional
Conditions: not given
Summary of the method: as §4

Which MFC does the source give for `COc1cc(Cc2n[nH]c(=S)n2C(C)C)c(S(=O)(=O)N(C)C)cc1OC` here?
Its MFC is 380 µM (≈ 152 µg/mL).

Tested on: Pseudomonas aeruginosa
Assay: Antibacterial activity against Pseudomonas aeruginosa ATCC 27853 after 24 hrs by micro dilution method
Format: functional
Conditions: ATCC 27853, 24 h
Summary of the method: as §1

With `COc1cc(Cc2n[nH]c(=S)n2C(C)C)c(S(=O)(=O)N(C)C)cc1OC` as the compound, how does the MIC read?
The MIC was 630 µM (≈ 252 µg/mL).

Tested on: Micrococcus flavus
Assay: Antibacterial activity against Micrococcus flavus ATCC 10240 after 24 hrs by micro dilution method
Format: functional
Conditions: ATCC 10240, 24 h
Summary of the method: as §1

With `COc1cc(Cc2n[nH]c(=S)n2C(C)C)c(S(=O)(=O)N(C)C)cc1OC` as the compound, how does the MIC read?
The MIC was 630 µM (≈ 252 µg/mL).

Tested on: Listeria monocytogenes
Assay: Antibacterial activity against Listeria monocytogenes NCTC 7973 treated for 24 hrs followed by sub-cultivated for 72 hrs by micro dilution method
Format: functional
Conditions: not given
Summary of the method: as §3

With `COc1cc(Cc2n[nH]c(=S)n2C(C)C)c(S(=O)(=O)N(C)C)cc1OC` as the compound, how does the MBC read?
Its MBC is 630 µM (≈ 252 µg/mL).

Tested on: Talaromyces funiculosus
Assay: Antifungal activity against Penicillium funiculosum ATCC 36839 after 72 hrs by serial dilution method
Format: functional
Conditions: ATCC 36839, 72 h
Summary of the method: as §2

For `COc1cc(Cc2n[nH]c(=S)n2C(C)C)c(S(=O)(=O)N(C)C)cc1OC`, which MIC is on record?
Its MIC is 130 µM (≈ 52.1 µg/mL).

Tested on: Listeria monocytogenes
Assay: Antibacterial activity against Listeria monocytogenes NCTC 7973 after 24 hrs by micro dilution method
Format: functional
Conditions: NCTC 7973, 24 h
Summary of the method: as §1

Which MIC does the source give for `COc1cc(Cc2n[nH]c(=S)n2C(C)C)c(S(=O)(=O)N(C)C)cc1OC` here?
Its MIC is 630 µM (≈ 252 µg/mL).

Tested on: Trichoderma viride
Assay: Antifungal activity against Trichoderma viride IAM 5061 after 72 hrs by serial dilution method
Format: functional
Conditions: IAM 5061, 72 h
Summary of the method: as §2

`COc1cc(Cc2n[nH]c(=S)n2C(C)C)c(S(=O)(=O)N(C)C)cc1OC` was tested. Which MIC did it give?
The MIC was 10 µM (≈ 4.01 µg/mL).

Tested on: Bacillus cereus
Assay: Antibacterial activity against Bacillus cereus clinical isolate treated for 24 hrs followed by sub-cultivated for 72 hrs by micro dilution method
Format: functional
Conditions: not given
Summary of the method: as §3

How did the MBC turn out when `COc1cc(Cc2n[nH]c(=S)n2C(C)C)c(S(=O)(=O)N(C)C)cc1OC` was run?
Its MBC is 500 µM (≈ 200 µg/mL).

Tested on: Fulvia fulva
Assay: Antifungal activity against Fulvia fulva treated for 72 hrs followed by sub-cultivated for 5 days by serial dilution method
Format: functional
Conditions: not given
Summary of the method: as §4

Which MFC does the source give for `COc1cc(Cc2n[nH]c(=S)n2C(C)C)c(S(=O)(=O)N(C)C)cc1OC` here?
The MFC was 250 µM (≈ 100 µg/mL).

Tested on: Aspergillus flavus
Assay: Antifungal activity against Aspergillus flavus ATCC 9643 treated for 72 hrs followed by sub-cultivated for 5 days by serial dilution method
Format: functional
Conditions: not given
Summary of the method: as §4

For `COc1cc(Cc2n[nH]c(=S)n2C(C)C)c(S(=O)(=O)N(C)C)cc1OC`, which MFC is on record?
The MFC was 380 µM (≈ 152 µg/mL).

Tested on: Aspergillus niger
Assay: Antifungal activity against Aspergillus niger ATCC 6275 treated for 72 hrs followed by sub-cultivated for 5 days by serial dilution method
Format: functional
Conditions: not given
Summary of the method: as §4

Which MFC does the source give for `COc1cc(Cc2n[nH]c(=S)n2C(C)C)c(S(=O)(=O)N(C)C)cc1OC` here?
The MFC was 380 µM (≈ 152 µg/mL).

Tested on: Enterobacter cloacae
Assay: Antibacterial activity against Enterobacter cloacae human isolate treated for 24 hrs followed by sub-cultivated for 72 hrs by micro dilution method
Format: functional
Conditions: not given
Summary of the method: as §3

For `COc1cc(Cc2n[nH]c(=S)n2C(C)C)c(S(=O)(=O)N(C)C)cc1OC`, which MBC is on record?
The MBC was 630 µM (≈ 252 µg/mL).

Tested on: Penicillium ochrochloron
Assay: Antifungal activity against Penicillium ochrochloron ATCC 9112 after 72 hrs by serial dilution method
Format: functional
Conditions: ATCC 9112, 72 h
Summary of the method: as §2

How did the MIC turn out when `COc1cc(Cc2n[nH]c(=S)n2C(C)C)c(S(=O)(=O)N(C)C)cc1OC` was run?
Its MIC is 130 µM (≈ 52.1 µg/mL).

Tested on: Aspergillus fumigatus
Assay: Antifungal activity against Aspergillus fumigatus human isolate after 72 hrs by serial dilution method
Format: functional
Conditions: not given
Summary of the method: as §2

For `COc1cc(Cc2n[nH]c(=S)n2C(C)C)c(S(=O)(=O)N(C)C)cc1OC`, which MIC is on record?
Its MIC is 130 µM (≈ 52.1 µg/mL).

Tested on: Salmonella typhimurium
Assay: Antibacterial activity against Salmonella Typhimurium ATCC 13311 treated for 24 hrs followed by sub-cultivated for 72 hrs by micro dilution method
Format: functional, Salmonella enterica subsp. enterica serovar Typhimurium
Conditions: Salmonella enterica
Summary of the method: as §3

How did the MBC turn out when `COc1cc(Cc2n[nH]c(=S)n2C(C)C)c(S(=O)(=O)N(C)C)cc1OC` was run?
The MBC was 630 µM (≈ 252 µg/mL).

Tested on: Penicillium ochrochloron
Assay: Antifungal activity against Penicillium ochrochloron ATCC 9112 treated for 72 hrs followed by sub-cultivated for 5 days by serial dilution method
Format: functional
Conditions: not given
Summary of the method: as §4

Which MFC does the source give for `COc1cc(Cc2n[nH]c(=S)n2C(C)C)c(S(=O)(=O)N(C)C)cc1OC` here?
Its MFC is 380 µM (≈ 152 µg/mL).

Tested on: Fulvia fulva
Assay: Antifungal activity against Fulvia fulva after 72 hrs by serial dilution method
Format: functional
Conditions: not given
Summary of the method: as §2

How did the MIC turn out when `COc1cc(Cc2n[nH]c(=S)n2C(C)C)c(S(=O)(=O)N(C)C)cc1OC` was run?
The MIC was 250 µM (≈ 100 µg/mL).

Tested on: Talaromyces funiculosus
Assay: Antifungal activity against Penicillium funiculosum ATCC 36839 treated for 72 hrs followed by sub-cultivated for 5 days by serial dilution method
Format: functional
Conditions: not given
Summary of the method: as §4

For `COc1cc(Cc2n[nH]c(=S)n2C(C)C)c(S(=O)(=O)N(C)C)cc1OC`, which MFC is on record?
Its MFC is 250 µM (≈ 100 µg/mL).

Tested on: Staphylococcus aureus
Assay: Antibacterial activity against Staphylococcus aureus ATCC 6538 treated for 24 hrs followed by sub-cultivated for 72 hrs by micro dilution method
Format: functional
Conditions: not given
Summary of the method: as §3

For `COc1cc(Cc2n[nH]c(=S)n2C(C)C)c(S(=O)(=O)N(C)C)cc1OC`, which MBC is on record?
The MBC was 380 µM (≈ 152 µg/mL).

Tested on: Bacillus cereus
Assay: Antibacterial activity against Bacillus cereus clinical isolate after 24 hrs by micro dilution method
Format: functional
Conditions: not given
Summary of the method: as §1

How did the MIC turn out when `COc1cc(Cc2n[nH]c(=S)n2C(C)C)c(S(=O)(=O)N(C)C)cc1OC` was run?
The MIC was 250 µM (≈ 100 µg/mL).

Tested on: Pseudomonas aeruginosa
Assay: Antibacterial activity against Pseudomonas aeruginosa ATCC 27853 treated for 24 hrs followed by sub-cultivated for 72 hrs by micro dilution method
Format: functional
Conditions: not given
Summary of the method: as §3

For `COc1cc(Cc2n[nH]c(=S)n2C(C)C)c(S(=O)(=O)N(C)C)cc1OC`, which MBC is on record?
Its MBC is 630 µM (≈ 252 µg/mL).

Tested on: Escherichia coli
Assay: Antibacterial activity against Escherichia coli ATCC 35210 after 24 hrs by micro dilution method
Format: functional
Conditions: ATCC 35210, 24 h
Summary of the method: as §1

How did the MIC turn out when `COc1cc(Cc2n[nH]c(=S)n2C(C)C)c(S(=O)(=O)N(C)C)cc1OC` was run?
Its MIC is 630 µM (≈ 252 µg/mL).

Tested on: Aspergillus flavus
Assay: Antifungal activity against Aspergillus flavus ATCC 9643 after 72 hrs by serial dilution method
Format: functional
Conditions: ATCC 9643, 72 h
Summary of the method: as §2

With `COc1cc(Cc2n[nH]c(=S)n2C(C)C)c(S(=O)(=O)N(C)C)cc1OC` as the compound, how does the MIC read?
The MIC was 130 µM (≈ 52.1 µg/mL).
